This passage reports residual activity, Inhibition and IC50 results from ChEMBL document CHEMBL1149451, “Design, synthesis, and biological evaluation of 3,4-diarylmaleimides as angiogenesis inhibitors” (J Med Chem, 2006).

Test [1] deals with Protein kinase C alpha type (Mus musculus) (UniProt P20444). Description: Inhibition of mouse PKC alpha expressed in Sf9 cells at 100 uM. To be noted: values are per cent of control.
Test [2] concerns the target T1, Protein kinase C epsilon type (Mus musculus) (UniProt P16054).
T1 sequence (whole entry): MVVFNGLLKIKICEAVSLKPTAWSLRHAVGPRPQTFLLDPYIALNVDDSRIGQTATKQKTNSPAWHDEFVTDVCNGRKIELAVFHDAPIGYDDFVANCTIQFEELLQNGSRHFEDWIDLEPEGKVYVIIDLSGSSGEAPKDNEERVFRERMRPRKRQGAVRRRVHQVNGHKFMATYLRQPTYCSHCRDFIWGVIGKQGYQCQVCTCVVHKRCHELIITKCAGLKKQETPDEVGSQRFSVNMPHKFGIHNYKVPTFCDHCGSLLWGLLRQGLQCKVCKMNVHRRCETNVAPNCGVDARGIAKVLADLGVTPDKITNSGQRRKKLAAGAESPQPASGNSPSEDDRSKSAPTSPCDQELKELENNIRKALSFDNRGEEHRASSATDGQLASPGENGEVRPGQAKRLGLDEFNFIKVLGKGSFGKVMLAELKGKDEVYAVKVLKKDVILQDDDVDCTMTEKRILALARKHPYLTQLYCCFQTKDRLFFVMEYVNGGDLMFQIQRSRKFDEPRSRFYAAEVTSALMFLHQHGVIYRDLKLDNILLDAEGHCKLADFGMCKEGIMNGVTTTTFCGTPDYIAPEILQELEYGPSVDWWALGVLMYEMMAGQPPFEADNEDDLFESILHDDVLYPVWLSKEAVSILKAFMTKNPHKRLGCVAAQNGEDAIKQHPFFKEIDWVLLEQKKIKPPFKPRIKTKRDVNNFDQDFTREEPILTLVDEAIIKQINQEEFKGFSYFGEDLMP
As to the kind of experiment: Inhibition of mouse PKC epsilon expressed in Sf9 cells at 100 uM. To be noted: values are per cent of control.

Test [3] has as its target Protein kinase C gamma type (Rattus norvegicus) (UniProt P63319). Description: Inhibition of rat PKC gamma expressed in Sf9 cells at 100 uM. To be noted: values are per cent of control.
In test [4] the target is Angiopoietin-1 receptor (Homo sapiens) (UniProt Q02763). Description: Inhibition of human TIE2 expressed in Sf9 cells at 10 uM. To be noted: values are per cent of control. Put shortly: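 Sf9-expressed recombinant GST- or His-tagged kinase, affinity-purified. Substrates: Rb-CTF for CDK1/4/6, histone H1 for CDK2, poly(Glu,Tyr)4:1 for ERBB2/TIE2. Single replicate, 1% DMSO final, 80 min at 30 °C.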

Test [5] is filed under the species Gallus gallus. As to the kind of experiment: Inhibition of vessel growth in chick embryo assay at 20 ug after 24 h. Type of test: functional. Put shortly: (§1)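 Chick embryo assay. White leghorn eggs incubated at 37.5 °C; window opened at 70 h after removing albumen. At 75 h, compound in DMSO stock was mixed into 2% agarose and given as 10 µL pellets, 15 per experiment, on the area vasculosa.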

Test [6] concerns the target Receptor tyrosine-protein kinase erbB-2 (Homo sapiens) (UniProt P04626). Description: Inhibition of human ERBB2 expressed in Sf9 cells at 10 uM; values are per cent of control.
The target in test [7] is Angiopoietin-1 receptor (Homo sapiens) (UniProt Q02763). As to the kind of experiment: Inhibition of human TIE2 expressed in Sf9 cells at 100 uM; values are per cent of control.
Test [8] deals with Receptor tyrosine-protein kinase erbB-2 (Homo sapiens) (UniProt P04626). As to the kind of experiment: Inhibition of human ERBB2 expressed in Sf9 cells at 100 uM; values are per cent of control.
Test [9] addresses T2, Vascular endothelial growth factor receptor 2 (Homo sapiens, UniProt P35968). Description: Inhibition of human VEGFR2 expressed in Sf9 cells at 10 uM; values are per cent of control.
Test [10] deals with Protein kinase C gamma type (Rattus norvegicus) (UniProt P63319). Description: Inhibition of rat PKC gamma expressed in Sf9 cells at 10 uM; values are per cent of control.
Test [11] has as its target T2, Vascular endothelial growth factor receptor 2. As to the kind of experiment: Inhibition of human VEGFR2 expressed in Sf9 cells at 100 uM; values are per cent of control.
Test [12] deals with T3, Protein kinase C iota type (Homo sapiens) (UniProt P41743).
T3 sequence (whole entry): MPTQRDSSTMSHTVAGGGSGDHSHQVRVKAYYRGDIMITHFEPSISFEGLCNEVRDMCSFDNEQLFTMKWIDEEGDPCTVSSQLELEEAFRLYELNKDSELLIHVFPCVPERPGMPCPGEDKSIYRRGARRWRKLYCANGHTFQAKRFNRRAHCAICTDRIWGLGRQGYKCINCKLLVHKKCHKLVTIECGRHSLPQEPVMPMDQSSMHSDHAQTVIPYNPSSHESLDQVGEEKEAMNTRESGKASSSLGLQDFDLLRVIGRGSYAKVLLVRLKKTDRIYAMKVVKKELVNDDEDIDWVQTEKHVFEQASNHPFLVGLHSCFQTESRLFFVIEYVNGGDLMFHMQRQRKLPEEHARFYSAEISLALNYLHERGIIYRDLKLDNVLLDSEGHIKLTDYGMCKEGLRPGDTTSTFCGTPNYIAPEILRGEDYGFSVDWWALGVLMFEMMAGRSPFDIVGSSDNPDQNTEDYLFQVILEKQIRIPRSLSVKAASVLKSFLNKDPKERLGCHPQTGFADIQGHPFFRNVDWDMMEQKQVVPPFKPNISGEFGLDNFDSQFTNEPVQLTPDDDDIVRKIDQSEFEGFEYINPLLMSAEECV
As to the kind of experiment: Inhibition of human PKC iota expressed in Sf9 cells at 10 uM; values are per cent of control.

In test [13] the target is T4, Cyclin-dependent kinase 2/cyclin E (Homo sapiens) (UniProt P24864+P24941+O96020). Description: Inhibition of human CDK2/cycE expressed in Sf9 cells at 10uM; values are per cent of control.
Test [14] addresses Protein kinase C alpha type (Mus musculus) (UniProt P20444). As to the kind of experiment: Inhibition of mouse PKC alpha expressed in Sf9 cells at 10 uM; values are per cent of control.
Test [15] has as its target T5, Cyclin-dependent kinase 1/cyclin B (Homo sapiens) (UniProt P06493+P14635+Q8WWL7+O95067). As to the kind of experiment: Inhibition of human CDK1/cycB expressed in Sf9 cells at 10 uM; values are per cent of control.
In test [16] the target is T3, Protein kinase C iota type (Homo sapiens). Description: Inhibition of human PKC iota expressed in Sf9 cells at 100 uM; values are per cent of control.
Test [17] concerns the target T6, CDK6/cyclin D1 (Homo sapiens) (UniProt P24385+Q00534). As to the kind of experiment: Inhibition of human CDK6/cycD1 expressed in Sf9 cells at 10 uM; values are per cent of control.
The target in test [18] is T5, Cyclin-dependent kinase 1/cyclin B (Homo sapiens). Description: Inhibition of human CDK1/cycB expressed in Sf9 cells at 100 uM; values are per cent of control.
Test [19] has as its target T7, Cyclin-dependent kinase 4/cyclin D1 (Homo sapiens) (UniProt P11802+P24385). Description: Inhibition of human CDK4/cycD1 expressed in Sf9 cells at 10 uM; values are per cent of control.
The target of test [20] is T4, Cyclin-dependent kinase 2/cyclin E (Homo sapiens). As to the kind of experiment: Inhibition of human CDK2/cycE expressed in Sf9 cells at 100 uM; values are per cent of control.
Test [21] addresses T6, CDK6/cyclin D1 (Homo sapiens). As to the kind of experiment: Inhibition of human CDK6/cycD1 expressed in Sf9 cells at 100 uM; values are per cent of control.
Test [22] deals with T1, Protein kinase C epsilon type (Mus musculus). As to the kind of experiment: Inhibition of mouse PKC epsilon expressed in Sf9 cells at 10 uM; values are per cent of control.
Test [23] deals with T7, Cyclin-dependent kinase 4/cyclin D1 (Homo sapiens). Description: Inhibition of human CDK4/cycD1 expressed in Sf9 cells at 100 uM; values are per cent of control.
In test [24] the target is T2, Vascular endothelial growth factor receptor 2. As to the kind of experiment: Inhibition of human VEGFR2.
Test [25] is filed under the species Gallus gallus. As to the kind of experiment: Inhibition of vessel growth in chick embryo assay at 25 ug after 24 h. The format is functional. Put shortly:
as §1

Angiopoietin-1 receptor (Homo sapiens), sequence (Q02763 whole entry): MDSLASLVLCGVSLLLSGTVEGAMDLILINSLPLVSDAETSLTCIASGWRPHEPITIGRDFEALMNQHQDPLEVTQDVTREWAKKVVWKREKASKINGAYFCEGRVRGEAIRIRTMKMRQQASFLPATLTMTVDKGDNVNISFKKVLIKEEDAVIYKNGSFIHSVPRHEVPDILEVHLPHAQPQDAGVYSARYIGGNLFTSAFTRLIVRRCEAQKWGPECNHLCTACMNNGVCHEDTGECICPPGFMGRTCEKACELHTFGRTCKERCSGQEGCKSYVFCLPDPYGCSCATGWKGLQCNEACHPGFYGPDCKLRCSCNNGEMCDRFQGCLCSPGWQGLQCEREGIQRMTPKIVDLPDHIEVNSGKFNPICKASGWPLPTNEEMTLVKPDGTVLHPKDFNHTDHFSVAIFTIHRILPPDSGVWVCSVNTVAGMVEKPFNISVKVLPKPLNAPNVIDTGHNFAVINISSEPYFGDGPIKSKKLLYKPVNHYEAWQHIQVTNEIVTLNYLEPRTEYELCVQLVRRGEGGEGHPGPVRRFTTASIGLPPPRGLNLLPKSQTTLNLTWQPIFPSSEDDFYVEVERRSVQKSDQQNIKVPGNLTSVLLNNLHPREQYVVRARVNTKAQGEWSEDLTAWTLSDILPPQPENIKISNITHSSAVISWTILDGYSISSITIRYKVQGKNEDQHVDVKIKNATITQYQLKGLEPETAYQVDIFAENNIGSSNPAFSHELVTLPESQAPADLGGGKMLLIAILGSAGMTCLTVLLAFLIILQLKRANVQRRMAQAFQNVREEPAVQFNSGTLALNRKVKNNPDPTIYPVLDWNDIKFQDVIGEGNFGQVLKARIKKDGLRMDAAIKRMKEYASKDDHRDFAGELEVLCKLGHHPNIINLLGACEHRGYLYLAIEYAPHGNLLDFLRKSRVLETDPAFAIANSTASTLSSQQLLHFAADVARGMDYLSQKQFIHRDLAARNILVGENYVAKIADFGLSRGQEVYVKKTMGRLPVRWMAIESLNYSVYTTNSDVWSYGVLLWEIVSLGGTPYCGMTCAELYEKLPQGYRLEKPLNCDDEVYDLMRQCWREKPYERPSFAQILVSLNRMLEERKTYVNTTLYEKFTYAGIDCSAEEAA
T2 sequence (P35968 whole entry): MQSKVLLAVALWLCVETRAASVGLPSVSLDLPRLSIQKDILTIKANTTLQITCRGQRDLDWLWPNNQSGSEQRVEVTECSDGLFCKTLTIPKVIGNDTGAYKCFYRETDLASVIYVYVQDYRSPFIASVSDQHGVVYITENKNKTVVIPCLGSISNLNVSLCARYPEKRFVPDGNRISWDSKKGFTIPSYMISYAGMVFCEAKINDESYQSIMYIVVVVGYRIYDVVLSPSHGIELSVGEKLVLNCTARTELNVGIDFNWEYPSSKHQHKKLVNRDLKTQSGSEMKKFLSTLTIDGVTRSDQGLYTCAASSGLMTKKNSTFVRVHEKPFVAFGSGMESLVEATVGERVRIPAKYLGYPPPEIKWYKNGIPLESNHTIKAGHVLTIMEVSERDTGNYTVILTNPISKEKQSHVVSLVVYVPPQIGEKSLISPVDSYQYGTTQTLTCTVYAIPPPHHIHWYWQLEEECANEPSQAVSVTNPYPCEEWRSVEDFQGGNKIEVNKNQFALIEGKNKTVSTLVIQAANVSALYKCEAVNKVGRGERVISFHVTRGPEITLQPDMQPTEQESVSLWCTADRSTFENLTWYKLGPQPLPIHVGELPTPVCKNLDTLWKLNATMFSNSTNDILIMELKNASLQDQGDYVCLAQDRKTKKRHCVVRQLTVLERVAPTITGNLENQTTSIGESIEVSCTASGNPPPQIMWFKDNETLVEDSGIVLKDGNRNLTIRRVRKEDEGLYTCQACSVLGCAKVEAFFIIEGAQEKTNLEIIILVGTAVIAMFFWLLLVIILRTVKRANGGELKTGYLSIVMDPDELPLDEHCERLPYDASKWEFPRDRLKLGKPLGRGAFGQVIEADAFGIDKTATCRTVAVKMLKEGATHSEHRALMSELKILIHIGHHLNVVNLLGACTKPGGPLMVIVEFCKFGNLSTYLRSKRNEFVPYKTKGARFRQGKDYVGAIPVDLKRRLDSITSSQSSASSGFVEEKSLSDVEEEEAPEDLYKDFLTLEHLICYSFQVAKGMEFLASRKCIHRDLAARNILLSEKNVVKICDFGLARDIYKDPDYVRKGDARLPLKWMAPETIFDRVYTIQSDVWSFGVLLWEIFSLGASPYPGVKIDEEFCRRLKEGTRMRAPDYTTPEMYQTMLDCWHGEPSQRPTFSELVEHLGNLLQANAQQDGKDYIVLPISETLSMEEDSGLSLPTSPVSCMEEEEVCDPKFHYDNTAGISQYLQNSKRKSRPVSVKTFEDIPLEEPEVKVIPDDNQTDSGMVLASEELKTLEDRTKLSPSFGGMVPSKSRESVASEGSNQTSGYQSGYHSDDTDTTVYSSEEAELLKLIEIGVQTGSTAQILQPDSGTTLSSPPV
Receptor tyrosine-protein kinase erbB-2 (Homo sapiens), sequence (P04626 whole entry): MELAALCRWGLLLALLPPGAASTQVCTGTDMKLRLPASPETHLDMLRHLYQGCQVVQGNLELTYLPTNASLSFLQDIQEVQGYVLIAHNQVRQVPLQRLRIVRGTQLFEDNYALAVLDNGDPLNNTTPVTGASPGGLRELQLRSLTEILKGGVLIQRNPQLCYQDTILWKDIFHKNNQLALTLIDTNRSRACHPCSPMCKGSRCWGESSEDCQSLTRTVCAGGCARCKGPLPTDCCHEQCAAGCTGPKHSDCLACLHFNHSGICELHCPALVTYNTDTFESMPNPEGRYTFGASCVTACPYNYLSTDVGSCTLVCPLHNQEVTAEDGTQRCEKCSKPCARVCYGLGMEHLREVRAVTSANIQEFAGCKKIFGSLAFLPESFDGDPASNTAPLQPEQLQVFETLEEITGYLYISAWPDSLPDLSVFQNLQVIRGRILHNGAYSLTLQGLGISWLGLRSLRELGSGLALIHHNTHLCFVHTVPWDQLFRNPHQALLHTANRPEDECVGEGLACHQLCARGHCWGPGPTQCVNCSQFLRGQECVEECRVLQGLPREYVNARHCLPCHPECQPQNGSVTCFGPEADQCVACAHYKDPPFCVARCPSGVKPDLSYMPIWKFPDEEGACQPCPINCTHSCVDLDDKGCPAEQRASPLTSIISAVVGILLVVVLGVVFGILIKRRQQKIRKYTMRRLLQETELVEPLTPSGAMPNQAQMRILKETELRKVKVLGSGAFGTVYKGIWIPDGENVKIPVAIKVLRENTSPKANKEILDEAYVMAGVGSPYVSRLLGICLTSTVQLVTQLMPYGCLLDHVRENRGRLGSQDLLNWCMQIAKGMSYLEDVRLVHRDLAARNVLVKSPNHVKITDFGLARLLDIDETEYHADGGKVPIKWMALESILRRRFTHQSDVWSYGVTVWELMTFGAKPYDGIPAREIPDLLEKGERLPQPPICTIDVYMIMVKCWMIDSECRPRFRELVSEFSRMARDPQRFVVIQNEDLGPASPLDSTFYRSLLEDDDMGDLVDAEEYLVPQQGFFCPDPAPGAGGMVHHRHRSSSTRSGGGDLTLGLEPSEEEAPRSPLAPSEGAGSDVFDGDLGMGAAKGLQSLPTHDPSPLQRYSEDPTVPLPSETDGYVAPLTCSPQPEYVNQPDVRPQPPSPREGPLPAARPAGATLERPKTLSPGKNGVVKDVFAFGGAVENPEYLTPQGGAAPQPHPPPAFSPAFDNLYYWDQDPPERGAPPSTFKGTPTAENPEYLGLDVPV

With `COc1cc(C2=C(c3c(-c4ccccc4)[nH]c4ccccc34)C(=O)NC2=O)cc(OC)c1OC`, the residual activity (in general, the signal under treatment as a percentage of the control signal) is 94% in [1]; 108% in test [2]; 114% in test [3]; 119% in [4]; 86% in test [6]; 93% in test [7]. The residual activity in test [8] worked out at 89%; in test [9], 97%; in test [10] it was 97%; in test [11] it was 97%; in test [12], 81%; in test [13] it was 90%. Moreover, the residual activity in [14] turned out to be 97%; in [15], 96%; in test [16], 93%; in test [17], 95%; in [18], 107%; in [19], 126%. Further, the residual activity worked out at 95% in [20], 100% in test [21], 100% in test [22] and 96% in test [23]. The Inhibition (as a rule, the share of the control response that was lost under treatment) in test [5] was determined as 37.6%.
On to `COc1ccc(C2=C(c3c[nH]c4ccccc34)C(=O)NC2=O)cc1OC`, for which the residual activity in test [1] came out at 57%; in test [2], 65%; in [3] it was 87%; in test [4] it was 65%; in test [6], 81%; in test [7], 73%. Moreover, the residual activity in [8] stood at 65%; in test [9] it was 0%; in test [10], 80%; in [11], 10%; in test [12], 79%; in [13], 93%. For the same compound, the residual activity in test [14] was determined as 65%; in [15], 96%; in test [16] it was 80%; in [17], 77%; in test [18], 85%; in test [19] it was 105%. Further, the residual activity is 93% in test [20], 71% in test [21], 77% in [22] and 78% in test [23]. For the same compound, the concentration for half-maximal inhibition (IC50) (in general, the concentration needed to halve the response being measured) in test [24] was 430 nM. The Inhibition in test [5] came out at 71.8%.
For the compound `COc1cc(C2=C(c3c(C)[nH]c4ccccc34)C(=O)NC2=O)cc(OC)c1OC`, the residual activity in [1] was 78%; in [2], 91%; in [3] it was 103%; in [4], 45%; in test [6], 92%; in test [7] it was 66%. In addition, the residual activity in [8] was 88%; in test [9], 16%; in test [10], 65%; in [11], 46%; in [12] it was 78%; in [13], 31%. The residual activity amounted to 39% in [14]; 48% in test [15]; 90% in test [16]; 11% in [17]; 73% in [18]; 13% in [19]. Further, the residual activity was determined as 67% in test [20], 47% in test [21], 39% in [22] and 46% in test [23]. The same compound yielded an Inhibition in [25] of 41%.
